Source: ChEMBL document CHEMBL1132111, “Design and synthesis of novel alpha(1)(a) adrenoceptor-selective antagonists. 4. Structure-activity relationship in the dihydropyrimidine series” (J Med Chem, 1999)
“And” between values parts separate entries of the source, which are not always exact repeats. Equal values may be shown once.

Tests used:
[1] = molecular target: T1, Alpha-1A adrenergic receptor (Homo sapiens, UniProt P35348); assay: Binding affinity against Alpha-1A adrenergic receptor (recombinant human receptor) using [3H]prazosin.
T1 sequence (P35348 whole entry): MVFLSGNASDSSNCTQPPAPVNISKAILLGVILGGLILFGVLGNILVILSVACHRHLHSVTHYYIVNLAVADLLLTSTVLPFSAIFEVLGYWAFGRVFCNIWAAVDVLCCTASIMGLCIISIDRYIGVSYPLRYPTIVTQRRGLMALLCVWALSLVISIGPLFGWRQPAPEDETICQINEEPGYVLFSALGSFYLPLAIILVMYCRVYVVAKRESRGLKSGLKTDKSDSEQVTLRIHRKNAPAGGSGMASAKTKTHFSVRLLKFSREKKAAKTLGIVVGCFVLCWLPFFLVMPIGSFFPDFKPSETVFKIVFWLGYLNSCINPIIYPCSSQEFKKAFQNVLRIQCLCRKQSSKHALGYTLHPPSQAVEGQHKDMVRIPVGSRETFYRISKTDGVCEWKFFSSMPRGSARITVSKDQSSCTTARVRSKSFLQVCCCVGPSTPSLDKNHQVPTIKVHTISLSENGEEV

[2] = molecular target: T2, Alpha-1B adrenergic receptor (Homo sapiens, UniProt P35368); assay: Binding affinity against Alpha-1B adrenergic receptor (recombinant human receptor) using [3H]prazosin.
T2 sequence (P35368 whole entry): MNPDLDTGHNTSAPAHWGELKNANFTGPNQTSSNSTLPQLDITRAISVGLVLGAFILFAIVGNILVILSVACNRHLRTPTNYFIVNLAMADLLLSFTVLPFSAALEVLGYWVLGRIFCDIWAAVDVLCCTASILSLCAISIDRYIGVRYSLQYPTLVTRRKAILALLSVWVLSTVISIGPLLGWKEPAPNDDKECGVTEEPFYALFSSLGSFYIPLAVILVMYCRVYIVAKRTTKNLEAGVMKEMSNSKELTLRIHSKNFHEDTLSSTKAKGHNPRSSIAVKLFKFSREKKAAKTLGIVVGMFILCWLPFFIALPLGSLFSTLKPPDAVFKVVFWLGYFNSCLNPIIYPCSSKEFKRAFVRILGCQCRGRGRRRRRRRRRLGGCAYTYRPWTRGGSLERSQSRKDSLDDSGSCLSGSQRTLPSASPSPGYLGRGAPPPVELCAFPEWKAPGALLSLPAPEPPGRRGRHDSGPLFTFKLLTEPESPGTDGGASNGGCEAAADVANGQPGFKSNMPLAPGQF

[3] = molecular target: T3, Alpha-1D adrenergic receptor (Homo sapiens, UniProt P25100); assay: Binding affinity against Alpha-1D adrenergic receptor (recombinant human receptor) using [3H]-prazosin.
T3 sequence (P25100 whole entry): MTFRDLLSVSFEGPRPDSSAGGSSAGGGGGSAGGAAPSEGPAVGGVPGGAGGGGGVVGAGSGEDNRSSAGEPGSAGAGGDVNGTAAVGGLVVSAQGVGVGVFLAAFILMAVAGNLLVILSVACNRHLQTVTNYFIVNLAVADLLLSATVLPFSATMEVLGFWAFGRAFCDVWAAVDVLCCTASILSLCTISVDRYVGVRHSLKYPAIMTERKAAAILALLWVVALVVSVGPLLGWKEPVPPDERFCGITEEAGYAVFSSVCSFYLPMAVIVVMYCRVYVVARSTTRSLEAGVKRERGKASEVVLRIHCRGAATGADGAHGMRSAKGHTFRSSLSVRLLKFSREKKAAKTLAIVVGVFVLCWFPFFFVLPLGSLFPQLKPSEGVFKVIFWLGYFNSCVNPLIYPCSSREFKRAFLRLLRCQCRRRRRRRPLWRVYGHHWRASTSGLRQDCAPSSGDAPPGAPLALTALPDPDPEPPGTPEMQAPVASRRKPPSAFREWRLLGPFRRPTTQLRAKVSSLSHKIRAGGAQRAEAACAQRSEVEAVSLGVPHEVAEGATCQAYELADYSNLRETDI

[4] = Selectivity against alpha-1a receptor over alpha-2a,b,c adrenoceptors
In short: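 Binding affinities (Ki, nM) measured at recombinant human α1a and α2a, α2b and α2c adrenoceptors; fold selectivity expressed as the ratio of α2 subtype Ki to α1a Ki.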

[5] = molecular target: T3, Alpha-1D adrenergic receptor; assay: Binding affinity against isolated human aorta using [3H]- prazosin.; format: tissue-based
[6] = molecular target: T1, Alpha-1A adrenergic receptor; assay: Binding affinity against isolated human prostate using [3H]- prazosin.; format: tissue-based, Prostate gland
Rattus norvegicus [7] = species on record: Rattus norvegicus; assay: Antagonistic activity inhibiting phenylephrine induced contractions in isolated rat prostate.; format: functional, Prostate gland
[8] = molecular target: T4, Alpha-1A adrenergic receptor (Rattus norvegicus, UniProt P43140); assay: Binding affinity against isolated rat prostate using [3H]- prazosin.; format: tissue-based, Prostate gland
T4 sequence (P43140 whole entry): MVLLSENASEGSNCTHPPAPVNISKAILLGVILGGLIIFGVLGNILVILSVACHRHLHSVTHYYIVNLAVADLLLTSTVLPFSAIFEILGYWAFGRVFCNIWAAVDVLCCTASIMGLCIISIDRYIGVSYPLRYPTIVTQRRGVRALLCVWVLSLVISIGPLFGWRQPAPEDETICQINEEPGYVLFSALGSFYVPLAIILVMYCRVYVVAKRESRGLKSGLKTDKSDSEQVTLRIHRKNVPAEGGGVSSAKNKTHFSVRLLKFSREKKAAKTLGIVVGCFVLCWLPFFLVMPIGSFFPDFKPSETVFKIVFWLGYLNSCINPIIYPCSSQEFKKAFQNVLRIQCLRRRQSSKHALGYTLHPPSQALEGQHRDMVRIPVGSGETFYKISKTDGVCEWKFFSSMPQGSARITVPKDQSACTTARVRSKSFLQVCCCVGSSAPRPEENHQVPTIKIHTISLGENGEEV

Canis familiaris [9] = assay: Area under curve at a peroral dose of 3 mg/kg in dog; format: ADME, organism-based, Canis lupus familiaris; set-up: dose 3 mg/kg, route oral; conditions: in vivo, po
In short: (§1)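 Each compound dosed once intravenously at 1 mg/kg and orally at 3 mg/kg. Exposure read as plasma area under the concentration-time curve, reported in µmol min/L.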

[10] = Plasma half life in rat; format: ADME, organism-based
[11] = Bioavailability in rat; format: ADME, organism-based; conditions: in vivo
[12] = Bioavailability in dog(iv: 1 mg/kg); format: ADME, organism-based, Canis lupus familiaris; conditions: in vivo
Rattus norvegicus [13] = assay: Area under curve at a peroral dose of 3 mg/kg in rat; format: ADME, organism-based; set-up: dose 3 mg/kg, route oral; conditions: in vivo, po; in short: as §1
Canis familiaris [14] = assay: Area under curve at an iv dose of 1 mg/kg in dog; format: ADME, organism-based, Canis lupus familiaris; set-up: dose 1 mg/kg, route intravenous; conditions: in vivo; in short: as §1
[15] = Plasma half life in dog; format: ADME, organism-based, Canis lupus familiaris
Rattus norvegicus [16] = assay: Area under curve at an iv dose of 1 mg/kg in rat; format: ADME, organism-based; set-up: dose 1 mg/kg, route intravenous; conditions: in vivo; in short: as §1
[17] = Bioavailability in dog; format: ADME, organism-based, Canis lupus familiaris; conditions: in vivo
[18] = Selectivity for alpha-1a receptor against rat L-type calcium channel by [3H]nitrendipine binding

Ki [1]	Ki [2]	Ki [3]	Fold selective [4]	Structure (SMILES)	further results
0.5 nM	34 nM	79 nM	> 100	COC(=O)C1=C(C)N=C(C)N(CCCCCN2CCN(c3ccccc3C(=O)OC)CC2)C1c1ccc(F)c(F)c1 (centres undefined)	
1 nM	490 nM	1100 nM	> 300	COC(=O)C1=C(C)N=C(C)N(CCCCCN2CCC(C#N)(c3ccccc3)CC2)C1c1ccc(F)c(F)c1 (centres undefined)	
0.4 nM	100 nM	180 nM		COC(=O)C1=C(C)N=C(C)N(CCCCCN2CCC(c3ccccc3)(c3ccccc3)CC2)C1c1ccc(F)c(F)c1 (centres undefined)	Ki [5]: 110 nM; Ki [6]: 0.33 nM; Kb (Rattus norvegicus [7]): 60 nM; Ki [8]: 0.97 nM
0.3 nM	140 nM	120 nM	> 100	COC(=O)C1=C(C)N=C(C)N(CCCCCN2CCC(c3ccccc3OC)CC2)C1c1ccc(F)c(F)c1 (centres undefined)	
0.6 nM	240 nM	580 nM		COC(=O)C1=C(C)N=C(C)N(CCCCCN2CCN(c3ccccc3C(N)=O)CC2)C1c1ccc(F)c(F)c1 (centres undefined)	half-life [10]: 2.1 h; bioavailability [17]: < 10%; Kb (Rattus norvegicus [7]): 7 nM; bioavailability [11]: 21%; AUC (Rattus norvegicus [13]): 4 uM min l-1; half-life [15]: 4 h; AUC (Rattus norvegicus [16]): 5 uM min l-1
0.4 nM	67 nM	65 nM	< 100	COC(=O)C1=C(C)N=C(C)N(CCCCCN2CCN(c3ccccc3OC)CC2)C1c1ccc(F)c(F)c1 (centres undefined)	
0.4 nM	400 nM	680 nM	> 4000	COCC1=C(C(=O)OC)C(c2ccc(F)c(F)c2)N(CCCCCN2CCC(C#N)(c3ccccc3)CC2)C(C)=N1 (centres undefined)	
0.4 nM	310 nM	480 nM	> 700	COCC1=NC(C)=C(C(=O)OC)C(c2ccc(F)c(F)c2)N1CCCCCN1CCC(C#N)(c2ccccc2)CC1 (centres undefined)	
0.4 nM	93 nM	220 nM	> 300	COC(=O)C1=C(C)N=C(C)N(CCCCCN2CCC(c3ccccc3)CC2)C1c1ccc(F)c(F)c1 (centres undefined)	
1.1 nM	500 nM	1100 nM		COC(=O)C1=C(C)N=C(C)N(CCCCCN2CCC(c3ccccc3C(F)(F)F)CC2)C1c1ccc(F)c(F)c1 (centres undefined)	Selectivity [18]: < 100

Continued, compound first:

Structure (SMILES)	Ki [1]	Ki [2]	Ki [3]	Fold selective [4]	further results
COC(=O)C1=C(C)N=C(C)N(CCCCCN2CCC(c3ccc(C)cc3)(c3ccccc3C)CC2)C1c1ccc(F)c(F)c1 (centres undefined)	0.1 nM	250 nM	440 nM		AUC (Canis familiaris [9]): 8 uM min l-1; half-life [10]: 4.7 h; Kb (Rattus norvegicus [7]): 27 nM; bioavailability [11]: 17%; bioavailability [12]: 8%; AUC (Rattus norvegicus [13]): 21 uM min l-1; AUC (Canis familiaris [14]): 11 uM min l-1; half-life [15]: 0.5 h; AUC (Rattus norvegicus [16]): 35 uM min l-1
COC(=O)C1=C(C)N=C(C)N(CCCCN2CCC(C(=O)OC)(c3ccccc3)CC2)C1c1ccc(F)c(F)c1 (centres undefined)	3.6 nM	440 nM	610 nM	< 80	
COC(=O)C1=C(C)NC(=O)N(CCCCCN2CCC(C(=O)OC)(c3ccccc3)CC2)C1c1ccc(F)c(F)c1 (centres undefined)				> 1000	
COC(=O)C1=C(C)N=C(C)N(CCC[C@H](C)CN2CCC(C#N)(c3ccccc3)CC2)C1c1ccc(F)c(F)c1 (some centres undefined)	1.2 nM	480 nM	1100 nM	> 120	
COC(=O)C1=C(C)N=C(C)N(CCC[C@@H](C)CN2CCC(C#N)(c3ccccc3)CC2)C1c1ccc(F)c(F)c1 (some centres undefined)	22 nM	1700 nM	1600 nM	< 10	
COC(=O)C1=C(C)N=C(C)N(CCC[C@H](C)CN2CCN(c3ccccc3C(N)=O)CC2)C1c1ccc(F)c(F)c1 (some centres undefined)	3.5 nM	810 nM	1700 nM	< 100	
COC(=O)C1=C(C)N=C(C)N(Cc2cccc(CN3CCC(C(=O)OC)(c4ccccc4)CC3)c2)C1c1ccc(F)c(F)c1 (centres undefined)	6.8 nM	320 nM	570 nM	> 130	
CNC(=O)C1=C(C)N=C(C)N(CCCCCN2CCC(C(=O)OC)(c3ccccc3)CC2)C1c1ccc(F)cc1F (centres undefined)	14 nM	870 nM	1900 nM	< 80	
COC(=O)C1=C(C)N=C(C)N(CCC[C@H](C)CN2CCC(C(=O)OC)(c3ccccc3)CC2)C1c1ccc(F)c(F)c1 (single isomer, unassigned; (+))	1.6 nM	430 nM	910 nM	< 50	
COC(=O)C1=C(C)N=C(C)N(CCCCCN2CCC(C(=O)OC)(c3ccccc3)CC2)C1c1ccc(F)c(F)c1 (centres undefined)		700 nM and 190 nM	550 nM and 180 nM		
COC(=O)C1(c2ccccc2)CCN(CCCCCN2C(C)=NC(C)=C(C(N)=O)C2c2ccc(F)cc2F)CC1 (centres undefined)	4.2 nM	410 nM	690 nM	< 10	
COC(=O)C1=C(C)N=C(C)N(CCC[C@@H](C)CN2CCN(c3ccccc3C(N)=O)CC2)C1c1ccc(F)c(F)c1 (single isomer, unassigned; (+))	20 nM	1500 nM	1700 nM	< 10	
COC(=O)C1=C(C)N=C(C)N(CCCCCN2CCC(C(=O)OC)(c3ccccc3)CC2)C1c1ccc(F)cc1F (centres undefined)	0.5 nM	160 nM	700 nM	> 1000	
